One series relates to D54 tumors. As to the kind of experiment: NanoSPECT/CT imaging, heterotopic glioblastoma tumors. In kind it is in vivo. The settings on record: nude mice, 48 h post injection, tumor irradiated 3 x 3 Gy.
For series [1], the system named is HT3 tumors. Put plainly: NanoSPECT/CT imaging, heterotopic cervical tumors. In kind it is in vivo, nude mice.
Another series deals with A549 tumors. As to the kind of experiment: NanoSPECT/CT imaging, heterotopic lung tumors. The following applies: nude mice, 48 h post injection, tumor irradiated 3 x 3 Gy. In kind it is in vivo.
Series [2] concerns OE33 tumors. As to the kind of experiment: Autoradiography of tumor and muscle sections. The series is classed as in vivo, nude mice. The following applies: phosphor imager plate 16 h, after SPECT imaging. Put shortly:
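After SPECT, tumors were sectioned at 200 micron, with leg muscle sections as control tissue. Sections were exposed to a phosphor imager plate for 16 h at −20 °C, and the plate was scanned to map microdistribution of the ¹¹¹In-labelled PEG-peptide.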

Series [3] concerns OE33 tumors. Put plainly: NanoSPECT/CT imaging, heterotopic esophageal tumors. The series is classed as in vivo, nude mice.
For series [4], the system named is OE33 tumors. In kind it is in vivo, nude mice.
For the next series, the system named is BxPC3 tumors. Put plainly: NanoSPECT/CT imaging, heterotopic pancreatic tumors. The series is classed as in vivo. The settings on record: nude mice, 48 h post injection, tumor irradiated 3 x 3 Gy.
Series [5] concerns HT3 tumors. The series is classed as in vivo, nude mice.
For another series, the target named is T1, TIP1 protein (Homo sapiens, UniProt O14907).
T1 sequence (O14907 1-124): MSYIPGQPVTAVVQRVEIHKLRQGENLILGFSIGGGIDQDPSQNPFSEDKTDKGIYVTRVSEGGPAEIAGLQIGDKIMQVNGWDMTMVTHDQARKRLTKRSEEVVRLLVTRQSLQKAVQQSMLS
As to the kind of experiment: Surface plasmon resonance. The series is classed as binding. The following applies: SPR BIAcore 2000, TIP1 on CM5 chip, Supplementary figure 1. In general terms: Surface plasmon resonance follows binding to a sensor surface in real time, without labels.

The mark [6] stands for this setting: nude mice, i.v. ~500 μCi, 48 h and 72 h post injection, n=3 per group.
The mark [7] stands for this setting: right hind limb tumor 3 x 3 Gy vs left sham tumor.
[8] abbreviates: 96 h post injection, gamma counter, n=3 per group.

Ends that are not written are not given here. * marks the point of attachment. DTPA = O=C(O)CN(CCN(CC(=O)O)CC(=O)O)CCN(CC(=O)O)CC(=O)*; PEG = 40 kDa poly(ethylene glycol)

In the case of “^111In-labeled PEG-DTPA-HVGGSSV: DTPA-PEG-HVGGSSV labeled with ^111Indium ({DTPA-PEG}-HVGGSSV; also: 111In chelated by DTPA)”, in the series on D54 tumors, the “tumor binding by SPECT/CT, irradiated D54 tumors, compared to PEG-control” value is recorded as “enhanced binding”. Also, in the series on HT3 tumors [1] (setting [6]), the “tumor binding by SPECT, HT3 tumors” value was “bound”. Besides, the “effect of irradiating the tumor on tumor binding, HT3” value in the series on HT3 tumors [1] (setting [7]) is “did not affect tumor binding”. In the series with A549 tumors, the “tumor binding by SPECT/CT, irradiated A549 tumors, compared to PEG-control” value is on record as “enhanced binding”. Also, in the series with OE33 tumors [2], the “microscopic distribution in OE33 tumor sections” value was “even distribution” and the “uptake in leg muscle sections (control tissue)” value is given as “no peptide uptake”. Moreover, the “tumor binding by SPECT, OE33 tumors” value with OE33 tumors [3] (setting [6]) was “bound”. Besides, the “effect of irradiating the tumor on tumor binding, OE33” value in the series with OE33 tumors [3] (setting [7]) is “did not affect tumor binding”. Moreover, the “tumor uptake in biodistribution vs control peptide, OE33” value with OE33 tumors [4] (setting [8]) is reported as “significantly higher (p<0.001)”. In the series on OE33 tumors [4] (mouse, in vivo), the “presence in blood and liver, OE33 tumor-bearing mice” value was “observed in the blood and liver”. In addition, the “tumor binding by SPECT/CT, irradiated BxPC3 tumors, compared to PEG-control” value in the series on BxPC3 tumors is “enhanced binding”. Also, the “tumor uptake in biodistribution vs control peptide, HT3” value in the series on HT3 tumors [5] (setting [8]) is reported as “significantly higher (p<0.001)”. Further, the “presence in blood and liver, HT3 tumor-bearing mice” value in the series on HT3 tumors [5] (mouse, in vivo) is “observed in the blood and liver”.

Regarding “HGVIGRV [scrambled peptide, reference compound]”, the “binding to immobilized TIP1 (sensogram comparison)” value on TIP1 protein is “did not show binding”.

As for “mPEG40K-carbonyl-Lys(CHX-A”-DTPA)-AEEAc-Lys(CHX-A”-DTPA)-AEEAc-Trp-Lys(CHX-A”-DTPA)-AEEAc-Gly-Ile-Arg-Leu-Arg-Gly-OH [PEG-HVGGSSV, mPEG40K-carbonyl-Lys(CHX-A”-DTPA)-AEEAc-Lys(CHX-A”-DTPA)-AEEAc-Trp-Lys(CHX-A”-DTPA)-AEEAc-Gly-Ile-Arg-Leu-Arg-Gly-OH trifluoroacetate Salt]”, the “binding to immobilized TIP1 (sensogram comparison)” value on TIP1 protein is “did not alter the binding affinity”.

(Values after publication PMC6557269 (Journal of controlled release : official journal of the …, 2019).)
